Rows were chosen to be rich in hits. Some 1.9% of all compounds tested hit in one or more screens of this group.
Ins promoter up = MIN6 insulin promoter up-regulation; MIN6 insulin promoter-GFP reporter, high-content imaging; hits give high values; z-score at 5 µM; actives 0.3% (n = 190,000);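 active = z-score above 3 at 5 µM with at least 500 cells counted in the well; inconclusive = wells under 500 cells, flagged as cytotoxic or low count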
Autophagy HCS = modulators of autophagy; MEF GFP-LC3 puncta imaging; test concentration mostly 10 µM; calls only at 10 µM (by protocol); actives 0.98% (n = 190,000);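 active = percentage of spot-positive cells more than 3 SD above its plate mean, without a fluorescence outlier flag or 80% toxicity; inconclusive = no clear call, values can overlap the other calls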;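 note: spot-positive cell cutoff set from DMSO-treated cells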
MT stabilize HCS = microtubule stabilizers in HeLa cells; HeLa tubulin immunostaining HCS, 24 h; share of cells brighter than vehicle mean+2SD; % tubulin-high responders, % at 10 µM; actives 0.83% (n = 200,000);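 active = plate Z-score above 3 for both tubulin-high and condensed-nucleus cell shares, with cell loss under 80%, at 10 µM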;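 note: anti alpha tubulin signal scored within the nucleus-defined area of each cell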
bCat nuc transl = modulators of beta-catenin nuclear translocation; nuclear translocation activity, % at 5 µM; actives 0.3% (n = 190,000); HeLa beta-catenin nuclear translocation, immunofluorescence imaging; AID 1665;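 active = nuclear translocation activity above 50% at 5 µM, with a well cell count of 50 or more; inconclusive = wells under 50 cells across six images, flagged as toxic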;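 note: per-cell ratio of nuclear to cytoplasmic median beta-catenin stain intensity; plate controls were DMSO negative control for no effect and GSK-3 inhibitor IX positive control for full effect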
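System: HeLa cells, endogenous beta-catenin; compound dosing: 5 µM primary single dose, 0.1% DMSO, 0.02–20 µM confirmation series; incubation: 24 h compound exposure at 37°C, 5% CO2; signal: beta-catenin immunofluorescence imaging with DAPI; evaluation: % activation, nuclear-to-cytoplasmic median beta-catenin signal ratio per cell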
The depositor's hits bear a star; i = inactive; ? = inconclusive; / = no result given; + = active, no number.

SMILES	Ins promoter up	Autophagy HCS	MT stabilize HCS	bCat nuc transl
Cc1cccc(C2C3=C(Nc4[nH]n(-c5ccccc5)c(=O)c42)c2ccccc2C3=O)c1 (stereo not drawn)	-4.1	+	4.0	-0.1
COc1ccc2nc(SCC(=O)Nc3c(C)cccc3C)[nH]c2c1	3.26*	i	2.2	-0.5
CN(C)c1ccc(/C=N\NC(=O)c2ccc(Cn3cc(Cl)cn3)cc2)cc1	-0.1	i	29.5*	-3.1
COc1ccc(NC(=O)/C(C#N)=C/C=C/c2ccco2)cc1	1.77	i	23.6*	43.2
CN1c2ccsc2/C(=N/Nc2ccccc2)CS1(=O)=O	1.33	+	7.2	-0.9
O=C1NC(=O)/C(=C/c2cccc([N+](=O)[O-])c2)N1	-0.29	/	/	2.3
CCN(CCn1cccn1)C(=O)CC1C(=O)NCCN1Cc1cc(OC)cc(OC)c1 (stereo not drawn)	-0.14	i	4.1	-0.2
O=C(Cn1nc(Cc2cccnc2)c2ccccc2c1=O)NCc1ccc(F)cc1	-1.51	i	8.8	/
COc1ccc(-c2nc(Cn3c(SCc4ccc(C)cc4)nc4ccncc43)c(C)o2)cc1OC	0.51	i	5.6	/
Cc1ccc(NC(=O)/C=C/c2ccc([N+](=O)[O-])s2)c(C)c1	13.3*	i	9.0	5.1
CCOC(=O)c1cccc(NS(=O)(=O)c2ccc(NC(C)=O)cc2)c1	-2.13	i	3.6	/
Cc1cc(N2CCN(C)CC2)nc2ccc(NC(=S)NCCCN3CCc4ccccc4C3)cc12	0.2	i	1.9	-0.7
O=C(NCC(c1cccs1)N1CCOCC1)c1ccc(Cl)s1 (stereo not drawn)	/	i	54.0*	/
O=C(COc1ccccc1-c1ccccc1)N/N=C/c1ccc2ccccc2c1	/	i	4.9	131.0*
Cc1cc(/C=N/NC(=O)c2cccc(F)c2)c(C)n1-c1ccccc1	-0.35	i	15.5*	9.2
COc1ccccc1/C=C/C(=O)c1c2c(c(C)[nH]c1=O)CCCC2	1.79	+	11.6	2.2
N#C/C(=C\c1ccc(N2CCOCC2)o1)c1ccccc1	/	i	4.7	0.7
COc1ccc(C2CC(=O)N3C(=C2C#N)SCC3(O)c2ccccc2)cc1 (stereo not drawn)	-1.35	i	2.6	-6.1
COc1ccc(C(C[N+](=O)[O-])c2c(-c3ccccc3)cc3ccccn23)cc1 (stereo not drawn)	/	i	28.8*	-1.6
Cc1ccc(S(=O)(=O)N(C)CC(=O)N2CCCc3ccccc32)cc1	0.82	i	1.8	0.4
Cc1cc(/C=N/NC(=O)c2ccccc2F)c(C)n1-c1ccccc1	0.05	i	3.6	0.9
O=C(NC(=S)NC1CCCc2ccccc21)c1ccco1 (stereo not drawn)	-0.81	+	4.3	-1.0
CCSc1c(-c2ccccc2)nc2c(C)cccc2c1C(=O)O	0.4	i	1.0	/
CC(=C/C(=O)O)/C(=C\c1ccc(Br)o1)C(=O)O	0.03	/	/	-1.2
Cc1cc(N2CCN(C)CC2)nc2ccc(NC(=S)NCCN3CCc4ccccc4C3)cc12	-4.34	+	2.6	-2.4
SMILES	Ins promoter up	Autophagy HCS	MT stabilize HCS	bCat nuc transl
O=C(COc1ccccc1-c1ccccc1)N/N=C/c1ccncc1	-0.07	i	3.5	1.2
COc1ccc(Cn2c3ccc(OC)cc3c3nc4ccccc4nc32)cc1	0.6	+	7.7	-0.9
C=CCc1cc(Cl)ccc1OCCOCCNC(C)(C)C	-1.82	+	2.9	0.8
NNc1nc2c(-c3ccc(Cl)cc3)nnn2c2ccccc12	2.27	+	8.0	-0.7
CSc1ccc(C2C(C#N)=C(N)Oc3c2ccc(=O)c2c(C)oc(C)c32)cc1 (stereo not drawn)	1.49	i	5.1	-2.2
Cc1ccc(NC(=O)/C=C/c2ccc([N+](=O)[O-])s2)cc1	16.6*	i	4.9	3.5
CC(C)NC(=O)/C(C#N)=C\c1ccc(N(C)C)o1	11.5*	i	2.7	0.2
O=C1N=c2ccc(Br)cc2=C1c1sc(=S)n(NS(=O)(=O)c2ccccc2)c1O	0.02	i	3.4	-2.3
CCN(CC(=O)Nc1ccccc1-c1ccccc1)Cc1nc2ccccc2c(=O)[nH]1	0.14	i	24.9*	19.7
CCCSc1ccc2nc(NC(=O)OC)[nH]c2c1	/	i	20.0*	/
Cc1ccc(S(=O)(=O)Nc2ccccc2-c2ccccc2)cc1	-0.01	+	36.1*	61.7*
N#C/C(=C/c1ccc(N2CCCCC2)o1)C(=O)Nc1ccc(Cl)cc1	/	+	2.5	-1.0
c1ccc2c(CNCCN3CCOCC3)cccc2c1	-0.46	+	1.4	-1.6
COc1ccc(Cn2cc(C(=O)c3ccccc3)c(=O)c3cc(OC)ccc32)cc1	0.71	i	23.3	-1.7
COc1ccc(-n2cc(C#N)c(=O)n(Cc3ccc(F)cc3)c2=O)cc1	0.33	i	23.5*	31.4
COc1ccc(C(=O)NCC(=O)OCC(=O)Nc2ccc(C)c(S(=O)(=O)N(C)C)c2)cc1OC	0.01	/	/	-0.3
Cc1cccc(NC(=O)/C=C/c2ccc([N+](=O)[O-])s2)c1	/	i	25.4	14.4
CC1CCN(CCCNC(=O)c2ccc3c(=O)n(Cc4ccc(Cl)cc4)c(=S)[nH]c3c2)CC1	0.81	+	30.7	3.3
Cc1ccc(Nc2cc(C)nc(NCc3ccccc3)n2)cc1	-0.03	i	30.1*	-0.5
COC(=O)c1ccc2c(=O)n(Cc3ccc(C(=O)NCCCN4CCC(C)CC4)cc3)c(=S)[nH]c2c1	/	i	4.7	-1.8
Cc1ccc(S(=O)(=O)N(C)c2ccc(N)cc2)cc1	-0.89	i	2.2	-3.7
O=C(NCC1CCCO1)C1CC1(c1ccccc1)c1ccccc1 (stereo not drawn)	-0.29	i	6.3	-0.4
Fc1ccccc1-c1nc(NCCCN2CCOCC2)c2ccccc2n1	-0.35	i	3.3	-3.5
Cc1cc(C(=O)NC2Cc3ccccc3C2)c(C)o1	-1.12	/	/	1.8
CCOc1ccccc1CNCCN1CCOCC1	/	i	2.6	/
SMILES	Ins promoter up	Autophagy HCS	MT stabilize HCS	bCat nuc transl
Cc1ccc(S(=O)(=O)N/N=C/c2ccccc2O)cc1[N+](=O)[O-]	-0.31	+	3.5	-1.3
COc1cc(/C=N/Nc2nc(C)nc3c2cnn3-c2ccccc2)ccc1O	-1.68	i	15.8*	63.3*
O=C(CCCN=C1NS(=O)(=O)c2ccccc21)OCc1cc([N+](=O)[O-])cc2c1OCOC2	-0.66	+	5.3	-2.2
Cc1cc([N+](=O)[O-])ccc1NC(=O)/C=C/c1cccs1	-0.28	i	6.4	-1.2
COCCn1nnnc1C(C(C)C)N(Cc1ccccc1)Cc1cc2cc(OC)ccc2[nH]c1=O (stereo not drawn)	1.5	i	2.7	-2.2
CC(=O)Nc1ccc(S(=O)(=O)N(Cc2ccccc2)c2ccccc2F)cc1	0.03	i	2.2	-0.8
Cc1cc2nc3n(c2cc1C)CC1CC(C(=O)NCc2ccco2)N(C)C31 (stereo not drawn)	-0.31	/	/	-0.1
O=C(C1=C[C@H](C2CCCCC2)C[C@H](OCCCCO)O1)N1CCN(Cc2ccccc2)CC1	-0.3	i	1.9	-1.2
